Assay results published in ChEMBL document CHEMBL3739259, “Defining Key Structural Determinants for the Pro-osteogenic Activity of Flavonoids” (J Nat Prod, 2015).
Activity calls are given as the source filed them. The calls are words filed in the database; no cut-off is given here.

Legend:
[1] = Cytotoxicity against human MSC assessed as cell viability at 10 uM treated for 6 days measured on day 7 by alamar blue assay (reference value: 96 to 101%); conditions: MSC cells, read-out: Activity
MSC [2] = experiment: (§1) Induction of osteogenic differentiation in human MSC assessed as increase in ALP activity at 5 uM using p-NPP as substrate after 9 days by colorimetric method relative to control; format: functional
Procedure, shortened: (§2)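 ALP read on day 9 in passage-3 bone-marrow hMSCs cultured at high density in Os.D medium. Compound (1, 5 or 10 μM, 0.1% v/v DMSO final) was re-applied on days 0, 3 and 6. Colorimetric p-nitrophenyl phosphate method, normalised to time and cell number (pNP/min/20,000 cells). Expressed as % of untreated control; three independent triplicate experiments; one-way ANOVA versus vehicle.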

[3] = Cytotoxicity against human MSC assessed as cell viability at 5 uM treated for 6 days measured on day 7 by alamar blue assay (reference value: 96 to 101%); conditions: MSC cells, read-out: Activity
[4] = Cytotoxicity against human MSC assessed as cell viability at 5 uM treated for 3 days measured on day 4 by alamar blue assay (reference value: 97 to 100%); conditions: MSC cells, read-out: Activity
MSC [5] = experiment: Induction of osteogenic differentiation in human MSC assessed as increase in ALP activity at 1 uM using p-NPP as substrate after 9 days by colorimetric method relative to control; format: functional; procedure, shortened: as §2
[6] = Cytotoxicity against human MSC assessed as cell viability at 10 uM measured on day 1 by alamar blue assay (reference value: 97 to 101%); conditions: MSC cells, read-out: Activity
[7] = Cytotoxicity against human MSC assessed as cell viability at 1 uM treated for 6 days measured on day 7 by alamar blue assay (reference value: 96 to 101%); conditions: MSC cells, read-out: Activity
[8] = Cytotoxicity against human MSC assessed as cell viability at 5 uM measured on day 1 by alamar blue assay (reference value: 97 to 101%); conditions: MSC cells, read-out: Activity
MSC [9] = experiment: (§3) Induction of osteogenic differentiation in human MSC assessed as increase in ALP activity at 10 uM using p-NPP as substrate after 9 days by colorimetric method relative to control; format: functional; procedure, shortened: as §2
[10] = Cytotoxicity against human MSC assessed as cell viability at 10 uM treated for 3 days measured on day 4 by alamar blue assay (reference value: 97 to 100%); conditions: MSC cells, read-out: Activity
[11] = Cytotoxicity against human MSC assessed as cell viability at 1 uM measured on day 1 by alamar blue assay (reference value: 97 to 101%); conditions: MSC cells, read-out: Activity
[12] = Cytotoxicity against human MSC assessed as decrease in cell number at 1 to 10 uM after 9 days by methylene blue staining based microscopy relative to control; conditions: 216 h
Procedure, shortened: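 Passage-3 bone-marrow hMSCs, high density in Os.D medium, dosed with 1, 5 or 10 μM compound (0.1% v/v DMSO final) on days 0, 3 and 6 with medium changes. Cell number measured on day 9 by methylene blue proliferation assay. Expressed as % of untreated control; three independent triplicate experiments, mean ± SEM, one-way ANOVA versus vehicle.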

[13] = Cytotoxicity against human MSC assessed as cell viability at 1 uM treated for 3 days measured on day 4 by alamar blue assay (reference value: 97 to 100%); conditions: MSC cells, read-out: Activity
[14] = Decrease in ALP activity in human MSC using p-NPP as substrate at 10 uM after 9 days by colorimetric method relative to control; format: functional
Procedure, shortened: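 Passage-3 bone-marrow hMSCs from healthy donors, cultured at high density in osteogenic (Os.D) medium; compound given at days 0, 3 and 6 with media change every 3 days, final 0.1% (v/v) DMSO; vehicle, 50 nM calcitriol and untreated controls. Day-9 ALP by para-nitrophenyl phosphate colorimetry, normalised to time and cell number (methylene blue); % of untreated control, 3 independent triplicate experiments ± SEM.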

[15] = as §1; format: functional; procedure, shortened: as §2
MSC [16] = experiment: Induction of osteogenic differentiation in human MSC assessed as increase in ALP activity using p-NPP as substrate after 9 days by colorimetric method; format: functional; procedure, shortened: as §2
[17] = as §3; format: functional; procedure, shortened: as §2
[18] = Decrease in ALP activity in human MSC using p-NPP as substrate at 5 uM after 9 days by colorimetric method relative to control; format: functional; set-up: Activity: scale not given: the % may be the effect or the level left; procedure, shortened: as §2

In the case of `O=c1cc(-c2ccc(O)cc2)oc2cc(O)cc(O)c12` [APIGENIN], the viability at 144 h, 10 µM [1] is reported as 94%, the Activity (MSC [2]) is reported as “inactive” and the viability at 144 h, 5 µM [3] is reported as 97%. The viability at 72 h, 5 µM [4] was 99%, the Activity (MSC [5]) was “inactive” and the viability at 1 day, 10 µM [6] was 98%. For the same molecule, the viability at 144 h, 1 µM [7] was 96%, the viability at 1 day, 5 µM [8] was 102% and the Activity (MSC [9]) was “inactive”. The viability at 72 h, 10 µM [10] was 98%, the viability at 1 day, 1 µM [11] was 98% and the Activity [12] was “Toxic”. For the same molecule, the viability at 72 h, 1 µM [13] was 101%.

Molecule `O=c1cc(-c2ccc(O)c(O)c2)oc2cc(O)cc(O)c12` [LUTEOLIN] has a viability at 144 h, 10 µM [1] of 96%, a viability at 144 h, 5 µM [3] of 94% and a viability at 72 h, 5 µM [4] of 96%. For the same molecule, the Activity (MSC [5]) was “inactive”, the viability at 1 day, 10 µM [6] was 93% and the “fold change (FC)” value [14] was 0.59. For the same molecule, the viability at 144 h, 1 µM [7] was 97%, the viability at 1 day, 5 µM [8] was 96% and the viability at 72 h, 10 µM [10] was 94%. The viability at 1 day, 1 µM [11] was 100%, the Activity [12] was “Toxic” and the viability at 72 h, 1 µM [13] was 99%.

For `O=c1c(O)c(-c2ccccc2)oc2cc(O)cc(O)c12` [GALANGIN], the viability at 144 h, 10 µM [1] was 97%, the “fold change (FC)” value [15] was 1.52 and the viability at 144 h, 5 µM [3] was 97%. The viability at 72 h, 5 µM [4] was 91%, the Activity (MSC [5]) was “inactive” and the viability at 1 day, 10 µM [6] was 104%. The viability at 144 h, 1 µM [7] was 99%, the viability at 1 day, 5 µM [8] was 105% and the Activity (MSC [16]) was “Dose-dependent effect”. For the same molecule, the “fold change (FC)” value [17] was 1.32, the viability at 72 h, 10 µM [10] was 91% and the viability at 1 day, 1 µM [11] was 105%. It also gave a viability at 72 h, 1 µM [13] of 94%.

For `O=C(CCc1ccc(O)cc1)c1c(O)cc(O)cc1O` [PHLORETIN], the viability at 144 h, 10 µM [1] was 100%, the Activity (MSC [2]) was “inactive” and the viability at 144 h, 5 µM [3] was 98%. For the same molecule, the viability at 72 h, 5 µM [4] was 93%, the Activity (MSC [5]) was “inactive” and the viability at 1 day, 10 µM [6] was 106%. The viability at 144 h, 1 µM [7] was 97%, the viability at 1 day, 5 µM [8] was 105% and the Activity (MSC [9]) was “inactive”. The viability at 72 h, 10 µM [10] was 95%, the viability at 1 day, 1 µM [11] was 106% and the viability at 72 h, 1 µM [13] was 93%.

For `COc1cc(-c2oc3cc(O)cc(O)c3c(=O)c2O)ccc1O` [ISORHAMNETIN], the viability at 144 h, 10 µM [1] was 97%, the “fold change (FC)” value [15] was 1.52 and the viability at 144 h, 5 µM [3] was 100%. The viability at 72 h, 5 µM [4] was 92%, the Activity (MSC [5]) was “inactive” and the viability at 1 day, 10 µM [6] was 108%. For the same molecule, the viability at 144 h, 1 µM [7] was 98%, the viability at 1 day, 5 µM [8] was 107% and the “fold change (FC)” value [17] was 1.32. For the same molecule, the viability at 72 h, 10 µM [10] was 91%, the viability at 1 day, 1 µM [11] was 105% and the Activity [12] was “Toxic”. It also gave a viability at 72 h, 1 µM [13] of 93%.

For `COc1ccc(-c2cc(=O)c3c(O)cc(O)cc3o2)cc1O`, the Activity (MSC [2]) was “inactive”, the Activity (MSC [5]) was “inactive” and the Activity (MSC [9]) was “inactive”.

For `Oc1cc(O)c2c(c1)O[C@H](c1ccc(O)c(O)c1)[C@@H](O)C2` [CIANIDANOL], the viability at 144 h, 10 µM [1] was 98%, the Activity (MSC [2]) was “inactive” and the viability at 144 h, 5 µM [3] was 98%. For the same molecule, the viability at 72 h, 5 µM [4] was 92%, the Activity (MSC [5]) was “inactive” and the viability at 1 day, 10 µM [6] was 104%. For the same molecule, the viability at 144 h, 1 µM [7] was 97%, the viability at 1 day, 5 µM [8] was 104% and the Activity (MSC [9]) was “inactive”. For the same molecule, the viability at 72 h, 10 µM [10] was 93%, the viability at 1 day, 1 µM [11] was 105% and the viability at 72 h, 1 µM [13] was 94%.

In the case of `O=C1C[C@@H](c2ccc(O)c(O)c2)Oc2cc(O)cc(O)c21` [ERIODICTYOL], the viability at 144 h, 10 µM [1] is reported as 101%, the Activity [18] is reported as 98% and the Activity (MSC [2]) is reported as “inactive”. The viability at 144 h, 5 µM [3] was 102%, the viability at 72 h, 5 µM [4] was 102% and the Activity (MSC [5]) was “inactive”. For the same molecule, the viability at 1 day, 10 µM [6] was 99%, the viability at 144 h, 1 µM [7] was 101% and the viability at 1 day, 5 µM [8] was 98%. The Activity [17] was 111%, the viability at 72 h, 10 µM [10] was 102% and the viability at 1 day, 1 µM [11] was 102%. It also gave a viability at 72 h, 1 µM [13] of 103%.

In the case of `Oc1ccc(/C=C/c2cc(O)cc(O)c2)cc1` [RESVERATROL], the viability at 144 h, 10 µM [1] is reported as 97%, the Activity (MSC [2]) is reported as “inactive” and the viability at 144 h, 5 µM [3] is reported as 97%. The viability at 72 h, 5 µM [4] was 100%, the Activity (MSC [5]) was “inactive” and the viability at 1 day, 10 µM [6] was 98%. For the same molecule, the viability at 144 h, 1 µM [7] was 96%, the viability at 1 day, 5 µM [8] was 101% and the Activity (MSC [9]) was “inactive”. For the same molecule, the viability at 72 h, 10 µM [10] was 100%, the viability at 1 day, 1 µM [11] was 99% and the Activity [12] was “Toxic”. The viability at 72 h, 1 µM [13] was 100%.
